Here are results for 35 compounds from ChEMBL document CHEMBL1124242, “Renin inhibitors. Dipeptide analogues of angiotensinogen utilizing a dihydroxyethylene transition-state mimic at the scissile bond to impart greater inhibitory potency” (J Med Chem, 1988).

The target in experiment [1] is T1, Renin (Homo sapiens, UniProt P00797).
T1 sequence (P00797 whole entry): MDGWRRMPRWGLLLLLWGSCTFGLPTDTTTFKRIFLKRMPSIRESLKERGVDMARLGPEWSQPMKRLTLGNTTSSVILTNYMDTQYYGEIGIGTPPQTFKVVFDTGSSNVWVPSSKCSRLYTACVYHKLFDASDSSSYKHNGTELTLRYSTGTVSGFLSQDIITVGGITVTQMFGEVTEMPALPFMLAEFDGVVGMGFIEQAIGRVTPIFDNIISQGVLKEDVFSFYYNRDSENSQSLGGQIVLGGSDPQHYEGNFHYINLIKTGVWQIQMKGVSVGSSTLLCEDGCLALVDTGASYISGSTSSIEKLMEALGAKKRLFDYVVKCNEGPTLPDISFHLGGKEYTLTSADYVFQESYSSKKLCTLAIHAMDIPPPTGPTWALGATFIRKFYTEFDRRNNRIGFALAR
As to the kind of experiment: In vitro inhibitory activity was tested against purified human renal renin.

Experiment [2] addresses T2, Renin (Homo sapiens) (UniProt P00797).
T2 sequence (whole entry): T1 sequence (P00797 whole entry)
As to the kind of experiment: In vitro inhibitory activity against renin at 10e-5 M.

The target in experiment [3] is T1, Renin. As to the kind of experiment: In vitro inhibitory activity against renin.
For experiment [4], the target named is Pepsin A (Homo sapiens) (UniProt P0DJD9). Briefly: In vitro inhibitory activity against Human pepsin at 10e-5 M. Summed up: (§1)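 Human gastricsin and pepsin isolated from gastric juice by IRC-50 ion exchange with pH elution. Hemoglobin substrate; gastricsin run at pH 3.1, pepsin at pH 2.0. After trichloroacetic acid precipitation, supernatant absorbance read at 280 nm. Results given as percent inhibition at 10^-5 M.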
Chain of Pepsin A (Homo sapiens) (P0DJD9 whole entry, looked up): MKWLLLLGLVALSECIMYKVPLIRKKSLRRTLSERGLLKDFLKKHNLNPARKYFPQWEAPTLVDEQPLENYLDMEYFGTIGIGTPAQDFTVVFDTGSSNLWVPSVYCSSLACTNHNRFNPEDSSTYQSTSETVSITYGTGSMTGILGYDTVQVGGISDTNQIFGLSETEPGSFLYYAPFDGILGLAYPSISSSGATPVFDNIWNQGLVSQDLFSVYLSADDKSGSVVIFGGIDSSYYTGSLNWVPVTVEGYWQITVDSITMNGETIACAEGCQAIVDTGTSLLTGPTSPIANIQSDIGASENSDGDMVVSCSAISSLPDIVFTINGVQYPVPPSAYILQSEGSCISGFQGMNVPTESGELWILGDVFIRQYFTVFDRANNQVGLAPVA

Experiment [5] concerns the target T3, Cathepsin D (Bos taurus) (UniProt P80209).
T3 sequence (whole entry): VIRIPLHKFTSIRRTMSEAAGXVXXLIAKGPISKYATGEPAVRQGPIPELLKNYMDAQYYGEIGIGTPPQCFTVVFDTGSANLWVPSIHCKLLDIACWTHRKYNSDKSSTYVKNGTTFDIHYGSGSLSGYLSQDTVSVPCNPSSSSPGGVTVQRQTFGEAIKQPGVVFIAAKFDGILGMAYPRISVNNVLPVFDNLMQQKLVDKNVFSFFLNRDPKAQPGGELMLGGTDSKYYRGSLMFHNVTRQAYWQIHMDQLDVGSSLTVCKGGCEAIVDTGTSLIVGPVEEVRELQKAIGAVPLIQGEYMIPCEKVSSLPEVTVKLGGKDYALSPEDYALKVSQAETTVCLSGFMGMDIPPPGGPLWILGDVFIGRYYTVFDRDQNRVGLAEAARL
As to the kind of experiment: In vitro Inhibitory activity against Bovine cathepsin D at 10e-5 (M). The essentials:
(§2)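 Assayed against purified porcine pepsin or bovine cathepsin D by a method described previously. Results given as percent inhibition at 10^-5 M.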

In experiment [6] the target is Pepsin A (Sus scrofa) (UniProt P00791). Briefly: In vitro Inhibitory activity against porcine Pepsin at 10e-5 (M). The essentials:
as §2

Experiment [7] has as its target T4, Gastricsin (Homo sapiens) (UniProt P20142).
T4 sequence (whole entry): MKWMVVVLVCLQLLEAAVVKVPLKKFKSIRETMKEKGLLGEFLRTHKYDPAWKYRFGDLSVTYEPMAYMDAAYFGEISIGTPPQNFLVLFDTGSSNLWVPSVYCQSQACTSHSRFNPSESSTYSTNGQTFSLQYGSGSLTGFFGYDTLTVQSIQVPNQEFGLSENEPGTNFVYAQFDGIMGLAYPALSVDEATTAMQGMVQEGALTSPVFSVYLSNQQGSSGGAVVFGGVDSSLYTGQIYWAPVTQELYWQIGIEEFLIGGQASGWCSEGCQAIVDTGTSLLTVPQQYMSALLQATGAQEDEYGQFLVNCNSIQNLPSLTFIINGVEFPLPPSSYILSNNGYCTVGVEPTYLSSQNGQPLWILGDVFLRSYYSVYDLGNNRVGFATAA
Briefly: In vitro Inhibitory activity against human Gastricsin at 10e-5 (M). The essentials:
as §1

Experiment [8] concerns the target T2, Renin (Homo sapiens). Briefly: In vitro Inhibitory activity against Renin at 10e-9 (M). The essentials:
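Purified human renin, procedure as reported earlier. Results given as percent inhibition at 10^-9 M.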

SMILES strings stand for the structures. Where a SMILES comes first, the peptide text is derived from it. [ ]: non-standard residue; d: D form. The star is where a group is joined. Leu(ol) = CC(C)C[C@H](N)CO; Boc = CC(C)(C)OC(=O)*

The IC50 is the concentration at which inhibition is half-maximal. Low readings indicate greater potency, high ones weaker potency. What is called inhibition is the change of the read-out against control, counted positive when it falls.

Chain of Pepsin A (Sus scrofa) (P00791 whole entry, looked up): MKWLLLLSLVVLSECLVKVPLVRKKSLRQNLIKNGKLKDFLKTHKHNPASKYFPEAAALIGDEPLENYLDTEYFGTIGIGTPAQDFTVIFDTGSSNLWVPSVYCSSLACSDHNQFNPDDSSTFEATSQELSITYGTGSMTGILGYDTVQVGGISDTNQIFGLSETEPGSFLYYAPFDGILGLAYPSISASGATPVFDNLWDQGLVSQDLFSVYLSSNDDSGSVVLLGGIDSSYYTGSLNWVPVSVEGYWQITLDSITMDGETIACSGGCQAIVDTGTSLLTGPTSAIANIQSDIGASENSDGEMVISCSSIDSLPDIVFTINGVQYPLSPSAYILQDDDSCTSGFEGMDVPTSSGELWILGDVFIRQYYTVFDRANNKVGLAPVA

`CCOC(=O)N[C@@H](Cc1ccc(I)cc1)C(=O)N[C@@H](CC(C)C)C(=O)N[C@@H](CC1CCCCC1)[C@@H](O)[C@@H](O)CC(C)C`: the IC50 in experiment [1] turned out to be 2.5 nM.
Same read-out and setting: as for `CC(C)CN[C@@H](Cc1ccccc1)C(=O)N[C@@H](Cc1c[nH]cn1)C(=O)N[C@@H](CC1CCCCC1)[C@@H](O)[C@@H](O)CC(C)C`, the figure is 0.3 nM.
`CC(C)C[C@H](NC(=O)[C@H](C)NC(=O)[C@H](Cc1ccccc1)NC(=O)OC(C)(C)C)[C@@H](O)CO` showed an inhibition in experiment [2] of 65%. In experiment [3], this compound registered an IC50 of 4000 nM.
`CC(C)C[C@H](NC(=O)[C@H](Cc1c[nH]cn1)NC(=O)[C@H](Cc1ccccc1)NC(=O)OC(C)(C)C)[C@@H](O)[C@@H](O)CC(C)C` yielded an IC50 in experiment [1] of 11 nM.
Consider `COc1ccc(C[C@H](NC(=O)OC(C)(C)C)C(=O)N[C@@H](Cc2c[nH]cn2)C(=O)N[C@@H](CC2CCCCC2)[C@@H](O)[C@@H](O)CC(C)C)cc1`, for which the half-inhibitory concentration (IC50) in experiment [1] was determined as 1 nM.
As for `CC(C)C[C@H](NC(=O)OC(C)(C)C)C(=O)N[C@@H](Cc1c[nH]cn1)C(=O)N[C@@H](CC1CCCCC1)[C@@H](O)[C@@H](O)CC(C)C`, the inhibition in experiment [4], in experiment [5], in experiment [6] and in experiment [7] was 0% in each case.
Take `CC(C)C[C@H](O)[C@H](O)[C@H](CC1CCCCC1)NC(=O)[C@H](Cc1c[nH]cn1)NC(=O)[C@H](Cc1ccccc1)NC(=O)OC(C)(C)C`: the inhibition in experiment [4] turned out to be 0%; in experiment [5], 0%; in experiment [6], 0%; in experiment [8], 33%; in experiment [7], 0%. The IC50 in experiment [1] came to 35 nM.
`CC(C)C[C@H](O)[C@H](O)[C@H](CC1CCCCC1)NC(=O)[C@H](Cn1cccn1)NC(=O)[C@H](Cc1ccccc1)NC(=O)OC(C)(C)C` came in with a half-inhibitory concentration (IC50) in experiment [1] of 1 nM.
As to `CCOC(=O)N[C@@H](CC(C)C)C(=O)N[C@@H](Cc1c[nH]cn1)C(=O)N[C@@H](CC1CCCCC1)[C@@H](O)[C@@H](O)CC(C)C`, the inhibition in experiment [4] is 0%; in experiment [5], 0%; in experiment [6] it was 0%; in experiment [8], 3%; in experiment [7], 0%. The IC50 in experiment [1] was found to be 2 nM.
For `CC(C)C[C@H](O)[C@H](O)[C@H](CC1CCCCC1)NC(=O)[C@H](C)NC(=O)[C@H](Cc1ccccc1)NC(=O)OC(C)(C)C`, the inhibition in experiment [4], in experiment [5], in experiment [6] and in experiment [7] was 0% each time.
The compound `CC(C)COC(=O)N[C@@H](Cc1ccccc1)C(=O)N[C@@H](Cc1c[nH]cn1)C(=O)N[C@@H](CC1CCCCC1)[C@@H](O)[C@@H](O)CC(C)C` returned an IC50 in experiment [1] of 1 nM.
The same measure, in the same setting: the value for `CC(C)C[C@H](NC(=O)[C@H](Cc1ccccc1)NC(=O)OC(C)(C)C)C(=O)N[C@@H](CC1CCCCC1)[C@@H](O)[C@@H](O)CC(C)C` was 0.5 nM; that for `CCOC(=O)N[C@@H](Cc1cccc2ccccc12)C(=O)N[C@@H](CC(C)C)C(=O)N[C@@H](CC1CCCCC1)[C@@H](O)[C@@H](O)CC(C)C` was 0.25 nM.
`CC(C)C[C@H](O)[C@H](O)[C@H](CC1CCCCC1)NC(=O)[C@H](Cc1ccccc1)NC(=O)[C@H](Cc1ccccc1)NC(=O)OC(C)(C)C`: the results for the inhibition in experiment [5] and in experiment [6] were 0% and 10%, respectively.
As for `CC(C)C[C@@H](C=O)NC(=O)[C@H](C)NC(=O)[C@H](Cc1ccccc1)NC(=O)OC(C)(C)C` (Boc-Phe-Ala-Leu-aldehyde), the inhibition in experiment [2] was determined as 49%.
For the compound `CC(C)C[C@H](O)[C@H](O)[C@H](CC1CCCCC1)NC(=O)[C@H](Cc1c[nH]cn1)NC(=O)[C@H](CC1C=NC=N1)NC(=O)OC(C)(C)C` (stereo partly specified), in experiment [1], half-maximal inhibition (IC50) required 55 nM.
The same measure, in the same setting: as for `CC(C)C[C@H](O)[C@H](O)[C@H](CC1CCCCC1)NC(=O)[C@H](Cc1c[nH]cn1)NC(=O)[C@H](Cc1ccccc1)NC(=O)CC(C)(C)C`, the figure is 1 nM; as for `CC(C)CC[C@H](O)[C@H](O)[C@H](CC1CCCCC1)NC(=O)[C@H](Cc1c[nH]cn1)NC(=O)[C@H](Cc1ccccc1)NC(=O)OC(C)(C)C`, 4 nM.
Take `CCOC(=O)N[C@@H](Cc1ccccc1)C(=O)N[C@@H](Cc1c[nH]cn1)C(=O)N[C@@H](CC1CCCCC1)[C@@H](O)[C@@H](O)CC`: inhibition in experiment [1] was half-maximal at 0.5 nM (IC50).
`CC(C)C[C@@H](CCO)NC(=O)[C@H](C)NC(=O)[C@H](Cc1ccccc1)NC(=O)OC(C)(C)C` gave an inhibition in experiment [2] of 0%.
With `CCOC(=O)N[C@@H](Cc1ccccc1)C(=O)N[C@@H](CC(C)C)C(=O)N[C@@H](CC1CCCCC1)[C@@H](O)[C@@H](O)CC(C)C`, the inhibition came to 11% in experiment [4]; 23% in experiment [5]; 32% in experiment [6]; 71% in experiment [8]; 7% in experiment [7]. Besides, the IC50 in experiment [1] came out at 0.3 nM.
Regarding `C[C@H](NC(=O)[C@H](Cc1ccccc1)NC(=O)OC(C)(C)C)C(=O)N[C@H](CO)CC1CCCCC1`, the inhibition in experiment [2] was found to be 73%. The compound also returned an IC50 in experiment [3] of 4000 nM.
With `CCOC(=O)N[C@@H](Cc1ccccc1)C(=O)N[C@@H](CC(C)C)C(=O)N[C@@H](CC1CCCCC1)[C@@H](O)[C@@H](O)CC`, the IC50 in experiment [1] stood at 1.1 nM.
`CC(C)C[C@H](O)[C@H](O)[C@H](CC1CCCCC1)NC(=O)[C@H](Cc1c[nH]cn1)NC(=O)[C@H](C)NC(=O)OC(C)(C)C` had a half-maximal inhibitory concentration (IC50) in experiment [1] of 200 nM.
Compound `C[C@H](NC(=O)[C@H](Cc1ccccc1)NC(=O)OC(C)(C)C)C(=O)N[C@@H](CC1CCCCC1)[C@@H](O)CO` showed an inhibition in experiment [2] of 98%. In addition, in experiment [3], the IC50 amounted to 350 nM.
Regarding `CC(C)C[C@H](NC(=O)[C@H](C)NC(=O)[C@H](Cc1ccccc1)NC(=O)OC(C)(C)C)[C@@H](O)CCO`, the inhibition in experiment [2] amounted to 13%.
Regarding `CC[C@H](O)[C@H](O)[C@H](CC1CCCCC1)NC(=O)[C@H](Cc1c[nH]cn1)NC(=O)[C@H](Cc1ccccc1)NC(=O)OC(C)(C)C`, the IC50 in experiment [1] was found to be 0.6 nM.
The compound `CC(C)CC[C@H](O)[C@H](CC(C)C)NC(=O)[C@H](Cc1c[nH]cn1)NC(=O)[C@H](Cc1ccccc1)NC(=O)OC(C)(C)C` displayed an IC50 in experiment [1] of 1500 nM.
As to `CCOC(=O)N[C@@H](Cc1ccc(OC)cc1)C(=O)N[C@@H](CC(C)C)C(=O)N[C@@H](CC1CCCCC1)[C@@H](O)[C@@H](O)CC(C)C`, the IC50 in experiment [1] was 0.2 nM.
In the case of `CC(C)CC[C@H](O)[C@H](CC1CCCCC1)NC(=O)[C@H](Cc1c[nH]cn1)NC(=O)[C@H](Cc1ccccc1)NC(=O)OC(C)(C)C`, the midpoint of inhibition in experiment [1], the IC50, lay at 10 nM.
The compound `CC(C)C[C@@H](CO)NC(=O)[C@H](C)NC(=O)[C@H](Cc1ccccc1)NC(=O)OC(C)(C)C` (Boc-Phe-Ala-[Leu(ol)]) showed an inhibition in experiment [2] of 9%.
The compound `CCOC(=O)N[C@@H](CC(C)C)C(=O)N[C@@H](Cc1c[nH]cn1)C(=O)N[C@@H](CC1CCCCC1)[C@@H](O)[C@@H](O)CC` gave an IC50 in experiment [1] of 10 nM.
Turning to `CC(C)C[C@H](O)[C@H](O)[C@H](CC1CCCCC1)NC(=O)[C@H](Cc1c[nH]cn1)NC(=O)[C@H](Cc1ccccc1)NC(=O)C1CCCCC1`, the IC50 in experiment [1] came to 0.7 nM.
`CCOC(=O)N[C@@H](Cc1ccccc1)C(=O)N[C@@H](Cc1ccccc1)C(=O)N[C@@H](CC1CCCCC1)[C@@H](O)[C@@H](O)CC(C)C` registered an IC50 in experiment [1] of 1 nM.
As to `CC(C)C[C@H](O)[C@H](O)[C@H](CC1CCCCC1)NC(=O)[C@H](Cc1c[nH]cn1)NC(=O)[C@H](Cc1cccc2ccccc12)NC(=O)OC(C)(C)C`, the inhibition in experiment [5] and in experiment [6] was 0% in each case.
